Measurements from ChEMBL document CHEMBL1156982, “New 3-methylquinoxaline-2-carboxamide 1,4-di-N-oxide derivatives as anti-Mycobacterium tuberculosis agents” (Bioorg Med Chem, 2010).
In brackets after ≈: the same amount, converted by molar mass.

Assays:
[1] = system: Mycobacterium tuberculosis; assay: Antituberculosis activity against Mycobacterium tuberculosis H37Rv ATCC 27294 after 4 days by microplate alamar blue assay; assay type: functional; conditions: H37Rv ATCC 27294, 96 h
Procedure, shortened: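 M. tuberculosis H37Rv (ATCC 27294) in BACTEC 12B medium, tested by Microplate Alamar Blue Assay across a range of lower concentrations. MIC is the lowest concentration giving a 90% reduction in fluorescence versus controls. Rifampicin was the reference.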

Vero = assay: Cytotoxicity against african green monkey Vero cells after 72 hrs by MTT assay; assay type: cell-based; conditions: Chlorocebus sabaeus
Procedure, shortened: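 VERO cells were exposed to compound for 72 h. Viability was read from cellular conversion of MTT to formazan (CellTiter 96 non-radioactive proliferation assay), and the IC50 was determined.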

[2] = Selectivity ratio of IC50 for Vero cells to MIC for Mycobacterium tuberculosis H37Rv ATCC 27294; assay type: functional
Procedure, shortened: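 SI is the ratio of the IC50 measured in VERO cells (72 h MTT) to the MIC against M. tuberculosis H37Rv (MABA, 90% fluorescence reduction). An SI of 10 or more counts as active at the second screening level.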

[3] = system: Mycobacterium tuberculosis; assay: Antituberculosis activity against Mycobacterium tuberculosis H37Rv ATCC 27294; assay type: functional

SMILES	MIC [1]	IC50 (Vero)	Selectivity ratio [2]	Activity [3]
Cc1c(C(=O)NCCc2ccccc2)[n+]([O-])c2cc(C(F)(F)F)ccc2[n+]1[O-]	1.15 µg/mL (≈ 2.95 µM)	> 30 µg/mL	>26.019	>=90%
COc1ccc(CCNC(=O)c2c(C)[n+]([O-])c3ccccc3[n+]2[O-])cc1	3.46 µg/mL (≈ 9.8 µM)	> 30 µg/mL	>8.6605	>=90%
COc1ccc(CCNC(=O)c2c(C)[n+]([O-])c3ccc(F)cc3[n+]2[O-])cc1	< 0.195 µg/mL	> 30 µg/mL	>153.84	>=90%
COc1ccc(CCNC(=O)c2c(C)[n+]([O-])c3cc(F)c(F)cc3[n+]2[O-])cc1	2.06 µg/mL (≈ 5.29 µM)	> 30 µg/mL	>14.577	>=90%
Cc1c(C(=O)NCc2ccccc2)[n+]([O-])c2cc(F)c(F)cc2[n+]1[O-]	1.73 µg/mL (≈ 5 µM)	18.4 µg/mL (≈ 53.2 µM)	10.64	>=90%
Cc1c(C(=O)NCCc2ccccc2)[n+]([O-])c2cc(Cl)c(Cl)cc2[n+]1[O-]	< 0.195 µg/mL	> 30 µg/mL	>153.84	>=90%
Cc1c(C(=O)NCCc2ccccc2)[n+]([O-])c2cc(F)ccc2[n+]1[O-]	0.504 µg/mL (≈ 1.48 µM)	> 100 µg/mL	>198.41	>=90%
COc1ccc2c(c1)[n+]([O-])c(C(=O)NCc1ccccc1)c(C)[n+]2[O-]	12.3 µg/mL (≈ 36.4 µM)	–	–	>=90%
Cc1c(C(=O)NCc2ccccc2)[n+]([O-])c2cc(Cl)ccc2[n+]1[O-]	0.433 µg/mL (≈ 1.26 µM)	> 100 µg/mL	>230.94	>=90%
Cc1ccc2c(c1)[n+]([O-])c(C(=O)NCc1ccccc1)c(C)[n+]2[O-]	4.21 µg/mL (≈ 13 µM)	> 100 µg/mL	>23.77	>=90%
Cc1c(C(=O)NCCc2ccccc2)[n+]([O-])c2cc(F)c(F)cc2[n+]1[O-]	0.517 µg/mL (≈ 1.44 µM)	> 30 µg/mL	>58.027	>=90%
COc1ccc(CCNC(=O)c2c(C)[n+]([O-])c3ccc(Cl)cc3[n+]2[O-])cc1	< 0.195 µg/mL	> 30 µg/mL	>153.84	>=90%
COc1ccc(CCNC(=O)c2c(C)[n+]([O-])c3cc(Cl)c(Cl)cc3[n+]2[O-])cc1	0.454 µg/mL (≈ 1.08 µM)	> 30 µg/mL	>66.079	>=90%
Cc1c(C(=O)NCc2ccccc2)[n+]([O-])c2cc(Cl)c(Cl)cc2[n+]1[O-]	< 0.2 µg/mL	> 100 µg/mL	>500	>=90%
COc1ccc(CNC(=O)c2c(C)[n+]([O-])c3ccc(C(F)(F)F)cc3[n+]2[O-])cc1	0.999 µg/mL (≈ 2.45 µM)	> 30 µg/mL	>30.03	>=90%
Cc1c(C(=O)NCc2ccccc2)[n+]([O-])c2cc(C(F)(F)F)ccc2[n+]1[O-]	0.406 µg/mL (≈ 1.08 µM)	> 100 µg/mL	>246.3	>=90%
COc1ccc(CNC(=O)c2c(C)[n+]([O-])c3ccccc3[n+]2[O-])cc1	2.85 µg/mL (≈ 8.39 µM)	> 30 µg/mL	>10.537	>=90%
COc1ccc(CNC(=O)c2c(C)[n+]([O-])c3ccc(C)cc3[n+]2[O-])cc1	8.9 µg/mL (≈ 25.2 µM)	> 30 µg/mL	>3.3696	>=90%
Cc1c(C(=O)NCc2ccccc2)[n+]([O-])c2cc(F)ccc2[n+]1[O-]	1.52 µg/mL (≈ 4.65 µM)	> 100 µg/mL	>65.7	>=90%

SMILES	MIC [1]	IC50 (Vero)	Selectivity ratio [2]	Activity [3]
COc1ccc(CNC(=O)c2c(C)[n+]([O-])c3cc(C)c(C)cc3[n+]2[O-])cc1	> 100 µg/mL	–	–	>=90%
Cc1c(C(=O)NCCc2ccccc2)[n+]([O-])c2ccccc2[n+]1[O-]	3.05 µg/mL (≈ 9.43 µM)	> 100 µg/mL	>32.81	>=90%
Cc1ccc2c(c1)[n+]([O-])c(C(=O)NCCc1ccccc1)c(C)[n+]2[O-]	8.62 µg/mL (≈ 25.6 µM)	> 100 µg/mL	>11.6	>=90%
Cc1cc2c(cc1C)[n+]([O-])c(C(=O)NCCc1ccccc1)c(C)[n+]2[O-]	16.4 µg/mL (≈ 46.6 µM)	–	–	>=90%
COc1ccc2c(c1)[n+]([O-])c(C(=O)NCCc1ccccc1)c(C)[n+]2[O-]	13.7 µg/mL (≈ 38.7 µM)	–	–	>=90%
Cc1c(C(=O)NCCc2ccccc2)[n+]([O-])c2cc(Cl)ccc2[n+]1[O-]	< 0.2 µg/mL	> 100 µg/mL	>500	>=90%
COc1ccc(CCNC(=O)c2c(C)[n+]([O-])c3ccc(C(F)(F)F)cc3[n+]2[O-])cc1	1.43 µg/mL (≈ 3.39 µM)	> 30 µg/mL	>21.023	>=90%
COc1ccc(CNC(=O)c2c(C)[n+]([O-])c3ccc(OC)cc3[n+]2[O-])cc1	12 µg/mL (≈ 32.5 µM)	–	–	>=90%
COc1ccc(CCNC(=O)c2c(C)[n+]([O-])c3ccc(OC)cc3[n+]2[O-])cc1	16.9 µg/mL (≈ 44 µM)	–	–	>=90%
COc1ccc(CNC(=O)c2c(C)[n+]([O-])c3ccc(Cl)cc3[n+]2[O-])cc1	–	–	–	>=90%
Cc1c(C(=O)NCc2ccccc2)[n+]([O-])c2ccccc2[n+]1[O-]	2.61 µg/mL (≈ 8.42 µM)	> 100 µg/mL	>38.372	>=90%
Cc1cc2c(cc1C)[n+]([O-])c(C(=O)NCc1ccccc1)c(C)[n+]2[O-]	> 100 µg/mL	–	–	>=90%
COc1ccc(CCNC(=O)c2c(C)[n+]([O-])c3ccc(C)cc3[n+]2[O-])cc1	8.85 µg/mL (≈ 24.1 µM)	> 30 µg/mL	>3.389	>=90%
COc1ccc(CCNC(=O)c2c(C)[n+]([O-])c3cc(C)c(C)cc3[n+]2[O-])cc1	> 100 µg/mL	–	–	>=90%
COc1ccc(CNC(=O)c2c(C)[n+]([O-])c3cc(Cl)c(Cl)cc3[n+]2[O-])cc1	–	–	–	>=90%
COc1ccc(CNC(=O)c2c(C)[n+]([O-])c3ccc(F)cc3[n+]2[O-])cc1	1.51 µg/mL (≈ 4.22 µM)	> 30 µg/mL	>19.893	>=90%
COc1ccc(CNC(=O)c2c(C)[n+]([O-])c3cc(F)c(F)cc3[n+]2[O-])cc1	0.764 µg/mL (≈ 2.04 µM)	16.6 µg/mL (≈ 44.2 µM)	21.734	>=90%
CO[C@H]1/C=C/O[C@@]2(C)Oc3c(C)c(O)c4c(O)c(c(/C=N/N5CCN(C)CC5)c(O)c4c3C2=O)NC(=O)/C(C)=C\C=C\[C@H](C)[C@H](O)[C@@H](C)[C@@H](O)[C@@H](C)[C@H](OC(C)=O)[C@@H]1C [RIFAMPIN]	0.015 µg/mL (≈ 0.0182 µM)	> 100 µg/mL	>800	–
